Drawing on ChEMBL document CHEMBL1125579, “Relative structure-inhibition analyses of the N-benzoyl and N-(phenylsulfonyl) amino acid aldose reductase inhibitors” (J Med Chem, 1991), this text covers IC50 for 24 compounds.

pIC50: −log10 of the molar value.

The target of the experiment is Aldo-keto reductase family 1 member B1 (Rattus norvegicus, UniProt P07943). The experiment is described as follows: Inhibitory activity against aldose reductase in rat lens. The procedure, abridged: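 Rat lens enzyme: 100 lenses from frozen rat eyes homogenized in distilled water and centrifuged at 5 °C; the supernatant was brought to 40% ammonium sulfate saturation and the freshly prepared supernatant was used. NADPH loss was read at 340 nm for 3 min.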
The compound `O=C(O)CN(C(=O)c1cccc2ccccc12)c1ccccc1` had a pIC50 of 5.07.

On to `O=C(O)CN(C(=O)c1ccc2ccccc2c1)c1ccccc1`, for which the pIC50 is 4.72.

As for `O=C(O)CN(C(=O)c1ccccc1)c1ccccc1`, the negative-log IC50 (pIC50) is 5.20. This pIC50 is 0.48 log units higher than that of the compound before. `O=C(O)CN(C(=O)c1ccc(NC(=O)c2ccccc2)cc1)c1ccccc1` had a negative-log IC50 (pIC50) of 6.62. Take `O=C(O)CNC(=O)c1cccc2ccccc12`: the pIC50 was 3.66. On to `O=C(O)CNC(=O)c1ccc2ccccc2c1`, for which the pIC50 is 4.15. This pIC50 is 0.49 log units higher than that of the compound before.

On to `Cc1ccc(C(=O)N(CC(=O)O)c2ccccc2)cc1`, for which the pIC50 is 5.43. Compared with the last compound, the pIC50 is 1.28 log units higher. For the compound `Nc1ccc(C(=O)N(CC(=O)O)c2ccccc2)cc1`, the pIC50 is 4.92. Compared with the last compound, the pIC50 is 0.51 log units lower.

The compound `O=C(O)CNC(=O)c1ccc(NC(=O)Cc2ccccc2)cc1` gave a pIC50 of 4.68. `O=C(O)CNC(=O)c1cccc(NC(=O)c2ccccc2)c1` gave a pIC50 of 4.31. Under `Cc1ccc(C(=O)N(C)CC(=O)O)cc1` stands 4.89; under `CN(CC(=O)O)C(=O)c1ccc([N+](=O)[O-])cc1`, 4.59; under `O=C(O)CN(C(=O)c1ccc([N+](=O)[O-])cc1)c1ccccc1`, 6.25. In the case of `O=C(O)CNC(=O)c1ccc(NC(=O)CCc2ccccc2)cc1` it was 4.35; in that of `CN(CC(=O)O)C(=O)c1ccccc1`, 4.64; in that of `CN(CC(=O)O)C(=O)c1ccc(N)cc1`, 4.96. In the case of `COc1ccc(C(=O)N(CC(=O)O)c2ccccc2)cc1` it was 5.49; in that of `CN(CC(=O)O)C(=O)c1cccc2ccccc12`, 4.40; in that of `COc1ccc(C(=O)N(C)CC(=O)O)cc1`, 5.17.

Take `O=C(O)CNC(=O)c1ccc(NC(=O)c2ccccc2)cc1`: the pIC50 is 5.02. The pIC50 values of the last two compounds are within 0.2 log units of each other. In the case of `CN(CC(=O)O)C(=O)c1ccc(F)cc1` it was 5.06. As for `CN(CC(=O)O)C(=O)c1ccc2ccccc2c1`, the pIC50 is 4.72. `O=C(O)CN(C(=O)c1ccc(F)cc1)c1ccccc1` had a negative logarithm of the IC50 (pIC50) of 5.09. In the case of `CN(CC(=O)O)C(=O)c1ccc(NC(=O)c2ccccc2)cc1` it was 5.55.

Broadly, the pIC50 is the negative decadic logarithm of the IC50, by convention in mol/L. A low value points to a high IC50.
